In ChEMBL document CHEMBL5715950, “Characterization of molecular and cellular functions of the cyclin-dependent kinase CDK9 using a novel specific inhibitor” (Br J Pharmacol, 2014):
Active and inactive are the calls of the source. No cut-off for these calls is given here.

Key:
[1] = target: T1, Mitogen-activated protein kinase kinase kinase kinase 4 (Homo sapiens, UniProt O95819); experiment: Inhibition of MAP4K4 (unknown origin) incubated for 120 mins in presence of 33P-ATP by radiometric kinase assay
Target sequence in this assay (O95819 whole entry, the tested form may be a part): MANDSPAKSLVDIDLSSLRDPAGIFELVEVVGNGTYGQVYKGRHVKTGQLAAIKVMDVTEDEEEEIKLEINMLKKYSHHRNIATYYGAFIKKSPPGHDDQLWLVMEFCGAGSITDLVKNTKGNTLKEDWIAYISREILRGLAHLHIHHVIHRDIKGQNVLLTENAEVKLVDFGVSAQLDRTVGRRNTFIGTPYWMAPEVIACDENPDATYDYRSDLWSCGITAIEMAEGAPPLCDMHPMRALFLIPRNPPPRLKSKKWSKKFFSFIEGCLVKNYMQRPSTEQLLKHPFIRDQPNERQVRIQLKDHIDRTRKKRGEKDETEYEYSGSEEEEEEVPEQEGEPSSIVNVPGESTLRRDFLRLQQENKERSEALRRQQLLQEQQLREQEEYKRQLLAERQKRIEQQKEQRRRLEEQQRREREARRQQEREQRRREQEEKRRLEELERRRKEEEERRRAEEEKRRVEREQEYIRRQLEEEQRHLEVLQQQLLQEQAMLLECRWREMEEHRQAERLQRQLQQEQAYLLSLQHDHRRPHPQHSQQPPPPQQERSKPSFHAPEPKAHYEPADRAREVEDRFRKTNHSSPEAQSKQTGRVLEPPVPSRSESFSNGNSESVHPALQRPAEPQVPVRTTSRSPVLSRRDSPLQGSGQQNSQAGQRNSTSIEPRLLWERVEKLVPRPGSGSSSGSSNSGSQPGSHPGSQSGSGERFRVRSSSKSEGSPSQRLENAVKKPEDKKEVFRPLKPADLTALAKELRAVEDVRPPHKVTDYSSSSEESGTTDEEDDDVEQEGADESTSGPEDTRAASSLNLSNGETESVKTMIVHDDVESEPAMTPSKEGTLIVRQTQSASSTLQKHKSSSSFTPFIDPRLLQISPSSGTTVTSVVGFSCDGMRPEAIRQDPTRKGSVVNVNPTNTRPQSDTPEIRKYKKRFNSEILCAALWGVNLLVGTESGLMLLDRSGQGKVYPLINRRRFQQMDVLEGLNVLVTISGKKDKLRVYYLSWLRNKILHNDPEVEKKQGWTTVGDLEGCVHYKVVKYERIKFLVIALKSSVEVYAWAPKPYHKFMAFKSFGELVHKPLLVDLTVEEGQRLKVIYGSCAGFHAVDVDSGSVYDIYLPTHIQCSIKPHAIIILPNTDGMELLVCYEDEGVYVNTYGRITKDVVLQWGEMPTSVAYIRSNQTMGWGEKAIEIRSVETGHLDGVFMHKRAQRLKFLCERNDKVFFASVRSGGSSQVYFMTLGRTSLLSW

[2] = Transcription level in human HEK293T cells nuclear extract fused with Gal4-VP16 at 10 uM in presence of ATP by phosphorimaging analysis relative to control; details: HEK-293T
HEK-293T = experiment: Inhibition of transcription in human HEK293T cells nuclear extract fused with Gal4-VP16 at 10 uM in presence of ATP and MgCl2 by phosphorimaging analysis; assay type: functional, subcellular; details: Nucleus
Method in brief: (§1)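 In vitro transcription from the adenovirus core promoter (Gal-ML, 380 bp G-free cassette), soluble or bead-immobilised template, using HEK293T nuclear extract supplemented with recombinant Gal4-VP16. ATP 60 μM (low), 100 μM, or 500 μM (high); magnesium varied in one series. Transcripts quantified by phosphorimaging.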

[3] = Inhibition of transcription in human HEK293T cells nuclear extract fused with Gal4-VP16 at 4 uM in presence of ATP by phosphorimaging analysis; assay type: functional; details: HEK-293T; method in brief: as §1
A549 = experiment: Induction of apoptosis in human A549 cells at 10 uM incubated for 24 hrs by Annexin V-FITC/PI staining based flow cytometric analysis; assay type: functional, cell-based
Method in brief: (§2)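 Cells grown at 37°C, 5% CO2 (A549, HeLa, MCF7 in DMEM high glucose; HCT116 in McCoy's 5A; THP1 and primary AML M4 apheresis blasts in RPMI1640), exposed to inhibitor or DMSO for 24 h. Apoptotic fraction by flow cytometry after annexin V-fluorescein/propidium iodide double staining. Means ± SD of three biological replicates; AML blasts from one patient, three technical replicates. Student's t-test versus DMSO/untreated.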

[4] = target: Cyclin-dependent kinase 9 (Homo sapiens) (UniProt P50750); experiment: Inhibition of CDK9 in human A549 cells assessed as downregulation of MYC mRNA expression at 1 to 10 uM incubated for 90 mins by RT-qPCR analysis relative to control; assay type: cell-based; details: dose 1-10 µM
THP-1 = experiment: Induction of apoptosis in human THP-1 cells at 10 uM incubated for 24 hrs by Annexin V-FITC/PI staining based flow cytometric analysis relative to control; assay type: functional; method in brief: as §2
[5] = Selectivity ratio of IC50 for inhibition of CDK9/Cyclin T1 (unknown origin) to IC50 for inhibition of CDK7/Cyclin H/MAT1 (unknown origin)
[6] = target: Cyclin-dependent kinase 9 (Homo sapiens) (UniProt P50750); experiment: Inhibition of CDK9 in human A549 cells assessed as downregulation of p21 mRNA expression at 1 to 10 uM incubated for 90 mins by RT-qPCR analysis relative to control; assay type: cell-based; details: dose 1-10 µM
[7] = target: Cyclin-dependent kinase 9 (Homo sapiens) (UniProt P50750); experiment: Inhibition of CDK9 in human HeLa cells assessed as upregulation of serine 7 phosphorylation at 10 uM incubated for 1 hr by chromatin immunoprecipitation assay; assay type: cell-based
CDK7/Cyclin H/MNAT1 = CDK7/Cyclin H/MNAT1 (Homo sapiens, UniProt P50613); experiment: Displacement of kinase tracer 236 from CDK7/Cyclin H/MAT1 (unknown origin) assessed as dissociation constant incubated for 1 hr by LanthScreen Eu kinase binding assay; assay type: protein-complex assay
[8] = target: Cyclin-dependent kinase 9 (Homo sapiens) (UniProt P50750); experiment: Inhibition of CDK9 in human MCF7 cells assessed as upregulation of p53 phosphorylation at Ser392 at 10 uM incubated for 4 hrs by Western blotting analysis; assay type: cell-based
HeLa [9] = experiment: Inhibition of RNA synthesis in human HeLa cells stably transfected with luciferase reporter gene at 10 uM incubated for 30 mins followed by doxycycline addition and measured after 60 mins by RT-qPCR analysis relative to control; assay type: functional; details: 1.5 h, time 90 min
Method in brief: (§3)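 Stably transfected HeLa cells carrying a tetracycline-inducible luciferase reporter: inhibitor or DMSO for 30 min, then 1 μg/mL doxycycline for 60 min. De novo reporter transcripts measured by RT-qPCR.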

[10] = target: T1, Mitogen-activated protein kinase kinase kinase kinase 4; experiment: Inhibition of MAP4K4 (unknown origin) assessed as residual activity at 10 uM incubated for 120 mins in presence of 33P-ATP by radiometric kinase assay relative to control
Target sequence in this assay (O95819 2-1239 limits assumed): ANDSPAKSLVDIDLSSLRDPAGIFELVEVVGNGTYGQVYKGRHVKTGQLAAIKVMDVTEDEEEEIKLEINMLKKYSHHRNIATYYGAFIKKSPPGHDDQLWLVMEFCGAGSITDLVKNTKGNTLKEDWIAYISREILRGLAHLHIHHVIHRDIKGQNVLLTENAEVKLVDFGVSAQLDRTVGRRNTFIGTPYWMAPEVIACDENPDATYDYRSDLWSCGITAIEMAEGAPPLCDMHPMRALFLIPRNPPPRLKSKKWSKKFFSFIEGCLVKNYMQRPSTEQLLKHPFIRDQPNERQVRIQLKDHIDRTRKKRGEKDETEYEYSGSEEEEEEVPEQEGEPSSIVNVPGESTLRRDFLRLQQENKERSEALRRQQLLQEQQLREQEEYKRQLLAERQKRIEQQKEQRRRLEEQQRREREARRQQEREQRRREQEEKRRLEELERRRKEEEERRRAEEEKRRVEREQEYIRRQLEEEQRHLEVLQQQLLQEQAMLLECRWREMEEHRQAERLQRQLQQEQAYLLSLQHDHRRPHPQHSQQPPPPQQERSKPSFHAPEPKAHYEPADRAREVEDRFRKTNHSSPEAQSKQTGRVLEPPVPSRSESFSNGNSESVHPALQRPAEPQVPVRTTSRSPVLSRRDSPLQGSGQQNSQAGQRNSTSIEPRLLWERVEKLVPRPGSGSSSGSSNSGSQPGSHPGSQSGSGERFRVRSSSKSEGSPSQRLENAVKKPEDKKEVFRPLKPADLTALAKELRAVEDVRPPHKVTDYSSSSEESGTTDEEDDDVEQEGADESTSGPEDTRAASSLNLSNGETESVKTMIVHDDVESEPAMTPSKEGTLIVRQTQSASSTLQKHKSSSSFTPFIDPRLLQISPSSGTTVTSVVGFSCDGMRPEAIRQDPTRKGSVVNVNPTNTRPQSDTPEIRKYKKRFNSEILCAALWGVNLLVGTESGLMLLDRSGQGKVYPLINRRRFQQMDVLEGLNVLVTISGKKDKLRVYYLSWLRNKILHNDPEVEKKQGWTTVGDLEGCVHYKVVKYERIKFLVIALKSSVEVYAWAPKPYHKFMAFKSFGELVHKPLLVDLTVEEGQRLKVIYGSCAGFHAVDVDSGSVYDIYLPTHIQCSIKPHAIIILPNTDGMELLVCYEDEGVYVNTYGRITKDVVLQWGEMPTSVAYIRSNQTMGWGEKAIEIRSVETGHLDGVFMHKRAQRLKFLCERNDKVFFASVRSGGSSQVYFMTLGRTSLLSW

HeLa [11] = experiment: Inhibition of RNA synthesis in human HeLa cells stably transfected with luciferase reporter gene incubated for 30 mins followed by doxycycline addition and measured after 60 mins by RT-qPCR analysis; assay type: functional, cell-based; details: time 90.0 min; method in brief: as §3

Sequence of Cyclin-dependent kinase 9 (Homo sapiens) (P50750 whole entry): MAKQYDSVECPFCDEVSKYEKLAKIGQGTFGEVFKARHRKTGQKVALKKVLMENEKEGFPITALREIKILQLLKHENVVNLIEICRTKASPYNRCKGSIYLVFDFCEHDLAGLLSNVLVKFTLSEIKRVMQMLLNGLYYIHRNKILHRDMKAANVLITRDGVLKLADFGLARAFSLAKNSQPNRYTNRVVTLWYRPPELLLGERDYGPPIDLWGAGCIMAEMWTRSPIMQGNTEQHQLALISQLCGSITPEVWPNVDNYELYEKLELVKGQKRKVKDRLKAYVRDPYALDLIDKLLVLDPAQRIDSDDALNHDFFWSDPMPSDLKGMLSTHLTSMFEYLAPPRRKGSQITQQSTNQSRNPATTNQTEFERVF
Sequence of CDK7/Cyclin H/MNAT1 (P51946 whole entry): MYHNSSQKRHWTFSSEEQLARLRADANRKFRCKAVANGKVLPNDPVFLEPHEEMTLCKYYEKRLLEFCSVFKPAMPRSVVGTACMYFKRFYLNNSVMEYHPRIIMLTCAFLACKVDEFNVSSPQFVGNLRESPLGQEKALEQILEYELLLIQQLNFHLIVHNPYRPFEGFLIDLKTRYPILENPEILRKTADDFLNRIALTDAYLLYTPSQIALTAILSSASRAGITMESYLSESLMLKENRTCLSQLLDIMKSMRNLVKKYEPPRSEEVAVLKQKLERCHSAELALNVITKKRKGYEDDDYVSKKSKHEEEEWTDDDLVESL
Sequence of CDK7/Cyclin H/MNAT1 (P50613 whole entry): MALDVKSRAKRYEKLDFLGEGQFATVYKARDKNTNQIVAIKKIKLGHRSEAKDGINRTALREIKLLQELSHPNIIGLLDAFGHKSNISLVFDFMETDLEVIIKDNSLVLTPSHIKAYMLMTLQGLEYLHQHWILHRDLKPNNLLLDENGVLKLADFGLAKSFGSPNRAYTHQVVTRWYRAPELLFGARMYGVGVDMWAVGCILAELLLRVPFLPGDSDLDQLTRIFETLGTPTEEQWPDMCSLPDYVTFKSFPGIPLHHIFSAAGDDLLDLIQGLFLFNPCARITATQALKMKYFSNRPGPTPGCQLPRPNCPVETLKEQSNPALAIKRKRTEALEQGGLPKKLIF
Sequence of CDK7/Cyclin H/MNAT1 (P51948 whole entry, further chain): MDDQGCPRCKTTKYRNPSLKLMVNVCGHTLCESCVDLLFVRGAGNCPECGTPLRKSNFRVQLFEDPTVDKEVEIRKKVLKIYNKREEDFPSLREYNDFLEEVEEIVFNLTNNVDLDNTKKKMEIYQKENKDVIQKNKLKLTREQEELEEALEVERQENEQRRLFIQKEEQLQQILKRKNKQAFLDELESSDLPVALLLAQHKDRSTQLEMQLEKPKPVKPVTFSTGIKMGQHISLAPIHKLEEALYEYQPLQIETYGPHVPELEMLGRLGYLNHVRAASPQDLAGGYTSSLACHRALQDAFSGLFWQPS

Compound: COc1ccccc1-c1cc(Nc2cccc(NS(C)(=O)=O)c2)ncn1
- IC50 [1]: 0.82 µM
- level, % of control at 10 µM [2]: 20%
- inhibition (HEK-293T): inactive
- inhibition at 4 µM [3]: 50%
- Activity (A549): Active
- inhibition [4]: 50%
- Activity (THP-1): 45%
- Ratio IC50 [5]: > 227
- inhibition [6]: 50%
- inhibition [7]: Active
- Kd (CDK7/Cyclin H/MNAT1): 16 µM
- inhibition [8]: Active
- inhibition at 10 µM (HeLa [9]): 80%
- Activity [10]: 17.5%
- inhibition (HeLa [11]): Dose-Dependent Effect
